Measured values published in ChEMBL document CHEMBL1142551, “Acylamido analogs of endocannabinoids selectively inhibit cancer cell proliferation” (Bioorg Med Chem, 2008).
The source made the active and inactive calls. The calls are words filed in the database; no cut-off is given here.

Columns and labels:
RAW264.7 = test: Antiproliferative activity against mouse RAW264.7 cells at 10 uM after 48 hrs relative to control; assay type: functional
Outline: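 RAW264.7 cells grown in RPMI with 10% FBS and passaged by scraping. Seeded in 96-well plates, treated at 10 µM 24 h after seeding, four replicates. CellTiter-Glo ATP luminescence read 48 h after treatment; results given as percent of vehicle-treated control with SD.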

[1] = Antiproliferative activity against human WI38 cells at 10 uM after 48 hrs relative to control; assay type: cell-based; conditions: wi-38, 48 h
Outline: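 WI-38 embryonic lung fibroblasts grown in DMEM with 10% FBS and passaged with trypsin. Plated in 96-well format and exposed to a single 10 µM concentration, with DMSO vehicle. CellTiter-Glo luminescence read 48 h after treatment, four replicates. Values given as percent of control ± SD.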

HeLa = test: Antiproliferative activity against human HeLa cells at 10 uM after 48 hrs relative to control; assay type: functional, cell-based
Outline: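 HeLa cells grown in DMEM with 10% FBS, seeded in 96-well plates and treated 24 h after seeding. CellTiter-Glo assay run 48 h post-treatment, four replicates per concentration. Results given as mean ± SEM relative to DMSO vehicle.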

RBL-2H3 [2] = test: Antiproliferative activity against rat RBL2H3 cells at 1 uM treated 1 hr before LPS-challenge assessed after 24 hrs relative to control; assay type: functional
Outline: (§1)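 RBL-2H3 mast cells, 500 cells/well in 96-well plates, grown 24 h, medium changed and cells held 4 h. Agent added 1 h before LPS (10 ng/ml), then 24 h further incubation. Cell number by CellTiter-Glo luminescence, n = 3; values given as raw response and as percent of DMSO control.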

RBL-2H3 [3] = test: Antiproliferative activity against rat RBL2H3 cells at 10 uM treated 1 hr before LPS-challenge assessed after 24 hrs relative to control; assay type: functional; outline: as §1
RBL-2H3 [4] = test: Antiproliferative activity against rat RBL2H3 cells at 0.1 uM treated 1 hr before LPS-challenge assessed after 24 hrs relative to control; assay type: functional; outline: as §1
HTB126 [5] = test: Antiproliferative activity against human HTB126 cells assessed as […] at 10 uM after 48 hrs by luciferase assay; assay type: functional, cell-based
Outline: (§2)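 HTB-126 human breast tumour cells, 2000 cells/well in 24-well plates, grown 24 h, then given vehicle or agent at 10 µM final (diluted from a DMSO stock), N = 6. Parallel plates assayed at successive times after treatment by CellTiter-Glo luciferase ATP luminescence, read 15 min after adding an equal volume of reagent; raw units reported.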

HTB126 [6] = test: (§3) Antiproliferative activity against human HTB126 cells at 10 uM after 48 hrs by luciferase assay relative to control; assay type: functional
Outline: (§4)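 HTB-126 cells, with matched normal HTB-125 from the same donor, in DMEM with 10% FBS. Cells seeded in 96-well plates and treated 24 h after seeding across a dose range, four replicates per point. CellTiter-Glo ATP luminescence read 48 h after treatment; values given as percent of vehicle (DMSO) wells.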

[7] = Antiproliferative activity against human HTB125 cells at 0.1 to 1.0 uM after 48 hrs by luciferase assay relative to control; assay type: cell-based; conditions: htb125, 48 h
Outline: (§5)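 Matched breast lines from the same donor: HTB-125 (normal) and HTB-126 (tumor), seeded in 96-well plates and treated 24 h after seeding, DMSO vehicle. CellTiter-Glo ATP luminescence read 48 h after treatment. Four replicates per point over a dose series; values expressed as percent of vehicle-treated wells.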

HTB126 [8] = test: Antiproliferative activity against human HTB126 cells assessed as […] at 10 uM after 72 hrs by luciferase assay; assay type: functional, cell-based; outline: as §2
HTB126 [9] = test: Antiproliferative activity against human HTB126 cells assessed as […] at 10 uM after 24 hrs by luciferase assay; assay type: functional, cell-based; outline: as §2
HTB126 [10] = test: Antiproliferative activity against human HTB126 cells assessed as fluorescence units at 10 uM after 48 hrs by luciferase assay in presence of rimonabant; assay type: functional, cell-based
Outline: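 HTB-126 tumor breast cells in 96-well plates. Rimonabant (10 µM) added 30 min before the test agent (10 µM). CellTiter-Glo luminescence read 48 h later, four replicates. Values reported as raw fluorescence units rather than percent, because there are two control treatments.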

HTB126 [11] = test: Antiproliferative activity against human HTB126 cells at 0.1 to 1.0 uM after 48 hrs by luciferase assay relative to control; assay type: functional, cell-based; outline: as §5
HTB126 [12] = test: Antiproliferative activity against human HTB126 cells assessed as […] at 10 uM after 96 hrs by luciferase assay; assay type: functional, cell-based; outline: as §2
[13] = as §3; assay type: functional; conditions: HTB126, 48 h; outline: as §4
[14] = Antiproliferative activity against human HTB125 cells at 10 uM after 48 hrs by luciferase assay relative to control; assay type: cell-based; conditions: htb125, 48 h; outline: as §5

CCCCC/C=C\C/C=C\C/C=C\CCCCCCC(=O)NCCO
Activity (RAW264.7): 70%
Activity [1]: 54%

CCCCC/C=C\C/C=C\C/C=C\CCCCCCC(=O)NCCc1ccc(O)c(O)c1
Activity (RAW264.7): 5.72%
Activity [1]: 25.5%
Activity (HeLa): Active

CCCCC/C=C\C/C=C\C/C=C\C/C=C\CCCC(=O)N[C@@H](C)C(=O)O
Activity (RBL-2H3 [2]): 160%
Activity (RBL-2H3 [3]): 50%
Activity (RBL-2H3 [4]): 120%

CCCCC/C=C\C/C=C\C/C=C\C/C=C\CCCCCC(=O)NCCO
Activity (RAW264.7): 65%
Activity [1]: 24%

CCCCCCCCCCCCCCCC(=O)N[C@@H](C)C(=O)O
Activity (RBL-2H3 [2]): 90%
Activity (RBL-2H3 [3]): 10%
Activity (RBL-2H3 [4]): 110%

CCCCC/C=C\C/C=C\C/C=C\CCCCC(=O)NCCO
Activity (RAW264.7): 87%
Activity [1]: 54%

CCCCC/C=C\C/C=C\C/C=C\CCCCC(=O)NCCc1ccc(O)c(O)c1
Activity (RAW264.7): 6.1%
Activity [1]: 38.3%
Activity (HeLa): Active

CCCCC/C=C\C/C=C\C/C=C\CCCCC(N)=O
Activity (RAW264.7): 94%
Activity [1]: 33%

CCCCC/C=C\C/C=C\C/C=C\CCCCCCC(N)=O
Activity (RAW264.7): 82%
Activity [1]: 58%

CCCCC/C=C\C/C=C\C/C=C\C/C=C\CCCCCC(=O)NCCc1ccc(O)c(O)c1
Activity (RAW264.7): 4.32%
Activity [1]: 25.7%
Activity (HeLa): Active

CCCCCCCCCCCCCCCC(=O)N[C@@H](Cc1ccc(O)cc1)C(=O)O
Activity (HTB126 [5]): Active
Activity (HTB126 [6]): Active
Activity [7]: Non-toxic
Activity (HTB126 [8]): Active
Activity (HTB126 [9]): Active
Activity (HTB126 [10]): inactive
Activity (HTB126 [11]): inactive

CCCCC/C=C\C/C=C\C/C=C\C/C=C\CCCCCC(N)=O
Activity (RAW264.7): 91%
Activity [1]: 61%

CCCCCCC(C)(C)c1cc(O)c2c(c1)OC(C)(C)[C@@H]1CC=C(C(=O)O)C[C@@H]21
Activity (HTB126 [5]): Active
Activity (HTB126 [12]): Active
Activity (HTB126 [8]): Active
Activity (HTB126 [9]): Active
Activity (HeLa): Active

CCCCC/C=C\C/C=C\C/C=C\C/C=C\CCCC(=O)NCCO [ANANDAMIDE]
Activity (RAW264.7): 110%
Activity [1]: 74%

CCCCC/C=C\C/C=C\C/C=C\C/C=C\CCCC(N)=O [ARACHIDONAMIDE]
Activity (RAW264.7): 91%
Activity [1]: 58%

CCCCC/C=C\C/C=C\C/C=C\C/C=C\CCCC(=O)NCCc1ccc(O)c(O)c1 [ARACHIDONOYL DOPAMINE]
Activity (RBL-2H3 [2]): 70%
Activity (RAW264.7): 2.33%
Activity [1]: 22.1%
Activity (RBL-2H3 [3]): 14%
Activity (RBL-2H3 [4]): 110%

CCCCC/C=C\C/C=C\C/C=C\C/C=C\CCCC(=O)NCCCC(=O)O [ARACHIDONOYL GABA]
Activity (RBL-2H3 [2]): 120%
Activity (RBL-2H3 [3]): 15%
Activity (RBL-2H3 [4]): 100%

CCCCC/C=C\C/C=C\C/C=C\C/C=C\CCCC(=O)NCC(=O)O [ARACHIDONOYL GLYCINE]
Activity (RBL-2H3 [2]): 130%
Activity (RBL-2H3 [3]): 21%
Activity (RBL-2H3 [4]): 130%

COc1ccc2c(c1)c(CC(=O)O)c(C)n2C(=O)c1ccc(Cl)cc1 [INDOMETHACIN]
Activity (RAW264.7): 177%
Activity [1]: 144%

CC/C=C\C/C=C\C/C=C\CCCCCCCC(N)=O [LINOLENAMIDE]
Activity (RAW264.7): 126%
Activity [1]: 85%

CCCCC/C=C\C/C=C\CCCCCCCC(=O)NCCO [LINOLEOYLETHANOLAMIDE]
Activity (RAW264.7): 100%
Activity [1]: 63%

CCCCCCCC/C=C\CCCCCCCC(N)=O [OLEAMIDE]
Activity (RAW264.7): 134%
Activity [1]: 94%

CCCCCCCC/C=C\CCCCCCCC(=O)NCCc1ccc(O)c(O)c1 [OLEOYL DOPAMINE]
Activity (RAW264.7): 7.02%
Activity [1]: 24%
Activity (HeLa): Active

CCCCCCCC/C=C\CCCCCCCC(=O)NCCO [OLEOYLETHANOLAMIDE]
Activity (RAW264.7): 117%
Activity [1]: 140%

CCCCCCCCCCCCCCCC(=O)NCCO [PALMIDROL]
Activity (RAW264.7): 66%
Activity [1]: 130%

CCCCCCCCCCCCCCCC(N)=O [PALMITAMIDE]
Activity (RAW264.7): 100%
Activity [1]: 118%

CCCCCCCCCCCCCCCC(=O)NCCc1ccc(O)c(O)c1 [PALMITOYL DOPAMINE]
Activity (RBL-2H3 [2]): 50%
Activity (RAW264.7): 11.1%
inhibition at 10 µM [13]: 80%
Activity [14]: Not Active
Activity [1]: 41.6%
Activity (RBL-2H3 [3]): 15%
Activity (RBL-2H3 [4]): 130%

CCCCCCCCCCCCCCCC(=O)NCCCC(=O)O [PALMITOYL GABA]
Activity (RBL-2H3 [2]): 100%
Activity (RBL-2H3 [3]): 100%
Activity (RBL-2H3 [4]): 120%

CCCCCCCCCCCCCCCC(=O)NCC(=O)O [PALMITOYL GLYCINE]
Activity (RBL-2H3 [2]): 110%
Activity (RBL-2H3 [3]): 110%
Activity (HeLa): Active
Activity (RBL-2H3 [4]): 130%
